Data on two molecules can be found in ChEMBL document CHEMBL1255381, “Golgicide A reveals essential roles for GBF1 in Golgi assembly and function” (Nat Chem Biol, 2009).

In experiment [1] the test system is Vero. Put plainly: Induction of depolymerization of actin microfilaments in african green monkey Vero cells at 25 uM after 30 mins by immunofluorescence method. The experiment is classed as functional, cell-based. Particulars: Chlorocebus sabaeus.
Experiment [2] concerns Vero. Put plainly: Inhibition of GBF1 R843A mutant in african green monkey Vero cells mutant assessed as effect on change in golgi morphology at 10 uM after 1 hr by immunofluorescence method. The experiment is classed as cell-based. Conditions: Chlorocebus sabaeus. In outline: (§1)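 Vero cells transiently transfected (Lipofectamine 2000) with HA-tagged GBF1 wild type or R843A, K844A, Q845A or N846A mutant; after 36 h exposed 60 min to compound 10 μM, fixed, stained anti-HA and anti-giantin; Golgi morphology scored in expressing cells.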

Experiment [3] deals with Vero. Put plainly: Inhibition of GBF1-M832L mutant in african green monkey Vero cells assessed as Arf1 activation at 10 uM after 1 hr. The experiment is classed as cell-based. Particulars: Chlorocebus sabaeus.
For experiment [4], the system named is Vero. Put plainly: Inhibition of GBF1 in african green monkey Vero cells assessed as induction of betaCOP dispersal from golgi membranes at 10 uM after 5 mins by immunofluorescence method. Conditions: Chlorocebus sabaeus. In kind it is cell-based.
For experiment [5], the system named is Vero. Put plainly: Inhibition of GBF1 in african green monkey Vero cells assessed as Arf1 activation at 10 uM after 1 hr. The experiment is classed as cell-based. Particulars: Chlorocebus sabaeus.
Experiment [6] relates to Vero. Put plainly: Inhibition of GBF1 mediated NPY-GFP secretion in african green monkey Vero cells at 10 uM by immunofluorescence method. In kind it is cell-based. Conditions: Chlorocebus sabaeus.
Experiment [7] has as its system Vero. Put plainly: Inhibition of GBF1 Q845A mutant in african green monkey Vero cells mutant assessed as effect on change in golgi morphology at 10 uM after 1 hr by immunofluorescence method. In kind it is cell-based. Particulars: Chlorocebus sabaeus. In outline:
as §1

Experiment [8] concerns Vero. Put plainly: Effect on BIG2 distribution from golgi in african green monkey Vero cells by immunofluorescence method. Conditions: Chlorocebus sabaeus. In kind it is functional, cell-based.
For experiment [9], the system named is Vero. As to the kind of experiment: Inhibition of GBF1 in african green monkey Vero cells assessed as rapid GGA3 dispersal from trans golgi network at 10 uM after 5 mins by immunofluorescence method. Conditions: Chlorocebus sabaeus. The experiment is classed as cell-based.
The test system of experiment [10] is Vero. As to the kind of experiment: Inhibition of Arf1 in african green monkey Vero cells assessed as giantin positive punctate structures in contact with Sec31-positive ER exit site at 10 ug/ml after 1 hr by immunofluorescence method. The experiment is classed as cell-based. Conditions: Chlorocebus sabaeus. In outline: (§2)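 Vero cells given BFA 10 μg/ml or compound 10 μM for 60 min, fixed, co-stained for giantin and ER exit site marker Sec31; giantin puncta relative to ERES scored by immunofluorescence.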

In experiment [11] the test system is Vero. Put plainly: Inhibition of GBF1 M832L mutant in african green monkey Vero cells assessed as effect on betaCOP localization from golgi at 100 uM by immunofluorescence method. In kind it is cell-based. Particulars: Chlorocebus sabaeus.
Experiment [12] relates to Vero. As to the kind of experiment: cells. Conditions: Chlorocebus sabaeus, 0.5 h. In kind it is functional, cell-based.
The test system of experiment [13] is MDCK. Put plainly: Effect on golgi morphology in MDCK cells at 10 uM after 1 hr by immunofluorescence method. In kind it is functional, cell-based. Conditions: Canis lupus familiaris. The gist of the method:
(§3)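 MDCK cells (EMEM, 10% FCS) and Vero cells, untreated or given compound 10 μM for 1 h; fixed and immunostained for βCOP and Golgi markers; distribution compared by immunofluorescence.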

Experiment [14] concerns Vero. As to the kind of experiment: Inhibition of Arf1 in african green monkey Vero cells assessed as decrease in Arf1-GTP levels at 10 ug/ml after 1 hr. The experiment is classed as cell-based. Conditions: Chlorocebus sabaeus. In outline:
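Vero cells transduced with adenoviral Arf1-V5, alone or with GBF1-ML-HA; next day reseeded, then 45 min at 37°C with medium, BFA 10 µg/ml or compound 10 μM. Lysates pulled down with GGA3 VHS-GAT-GST on glutathione agarose, 30 min 4°C; Arf1-GTP by anti-V5 Western, band densitometry, duplicate experiments averaged.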

The test system of experiment [15] is Vero. Put plainly: Inhibition of Arf1 in african green monkey Vero cells assessed as punctate and diffuse distribution of medial-Golgi marker giantin at 10 ug/ml after 1 hr by immunofluorescence method. The experiment is classed as cell-based. Conditions: Chlorocebus sabaeus.
The subject of experiment [16] is Vero. Put plainly: Inhibition of GBF1-M832L mutant in african green monkey Vero cells assessed as colocalization of tsVSVG-GFP with […] at 10 uM by immunofluorescence method. Particulars: Chlorocebus sabaeus. In kind it is cell-based.
The test system of experiment [17] is Vero. Put plainly: Inhibition of GBF1-M832L mutant mediated NPY-GFP secretion in african green monkey Vero cells at 10 uM by immunofluorescence method. The experiment is classed as cell-based. Conditions: Chlorocebus sabaeus.
Experiment [18] deals with Vero. As to the kind of experiment: Inhibition of Arf1 in african green monkey Vero cells assessed as inhibition of StxB-SS retrogade transport from endosomes to TGN at 10 ug/ml by immunofluorescence method. The experiment is classed as cell-based. Particulars: Chlorocebus sabaeus.
Experiment [19] deals with Vero. Put plainly: Inhibition of GBF1 in african green monkey Vero cells overexpressing BIG1 assessed as punctate and diffuse distribution of medial-Golgi marker giantin from golgi at 10 uM after 1 hr by immunofluorescence method. The experiment is classed as cell-based. Particulars: Chlorocebus sabaeus.
For experiment [20], the system named is Vero. As to the kind of experiment: Inhibition of GBF1 in african green monkey Vero cells assessed as giantin positive punctate structures in contact with Sec31-positive ER exit site at 10 uM after 1 hr by immunofluorescence method. The experiment is classed as cell-based. Conditions: Chlorocebus sabaeus. The gist of the method:
as §2

Experiment [21] relates to Vero. Put plainly: Effect on transit of transferrin through endocytic and recycling pathway in african green monkey Vero cells at 10 uM after 1 hr by immunofluorescence method. The experiment is classed as functional, cell-based. Conditions: Chlorocebus sabaeus.
For experiment [22], the system named is Vero. As to the kind of experiment: Inhibition of GBF1 in african green monkey Vero cells assessed as rapid COPI redistribution from golgi at 10 uM after 5 mins by immunofluorescence method. The experiment is classed as cell-based. Particulars: Chlorocebus sabaeus.
The subject of experiment [23] is Vero. As to the kind of experiment: Inhibition of GBF1 in african green monkey Vero cells assessed as tsVSVG-GFP transport to plasma membrane at 10 uM by immunofluorescence method. Particulars: Chlorocebus sabaeus. In kind it is cell-based. In outline: (§4)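 Vero cells co-transfected with tsVSVG-GFP (ts045) and optionally GBF1-HA WT or M832L; held 12-16 h at 42°C for ER arrest, then cycloheximide 100 µg/ml plus compound 10 µM or BFA 10 µg/ml, shifted to 32°C for various times (up to 4 h); fixed, anti-HA stained, transport imaged.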

Experiment [24] has as its system Vero. Put plainly: Inhibition of GBF1 M832L in african green monkey Vero cells assessed as inhibition of StxB-SS retrogade transport from endosomes to TGN at 10 uM by immunofluorescence method. Conditions: Chlorocebus sabaeus. The experiment is classed as cell-based.
Experiment [25] has as its system Vero. Put plainly: Inhibition of GBF1 N846A mutant in african green monkey Vero cells mutant assessed as effect on change in golgi morphology at 10 uM after 1 hr by immunofluorescence method. Particulars: Chlorocebus sabaeus. In kind it is cell-based. In outline:
as §1

In experiment [26] the test system is Vero. As to the kind of experiment: Inhibition of GBF1 in african green monkey Vero cells assessed as punctate and diffuse distribution of medial-Golgi marker giantin […] at 10 uM after 1 hr by immunofluorescence method. Conditions: Chlorocebus sabaeus. In kind it is cell-based.
For experiment [27], the system named is Vero. Put plainly: Inhibition of GBF1 M832L mutant in african green monkey Vero cells assessed as effect on GM130 localization from golgi at 100 uM by immunofluorescence method. In kind it is cell-based. Conditions: Chlorocebus sabaeus.
Experiment [28] deals with Vero. Put plainly: Effect on depolymerization of actin microfilaments in african green monkey Vero cells at 10 uM after 30 mins by immunofluorescence method. The experiment is classed as functional, cell-based. Conditions: Chlorocebus sabaeus. In outline: (§5)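 Vero cells (DMEM, 10% FCS, 1% nonessential amino acids, 37°C, 5% CO2) exposed 30 min at 37°C to compound, DMSO, nocodazole or cytochalasin B; fixed and immunostained for microtubules or actin; scored by immunofluorescence microscopy.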

Experiment [29] deals with Vero. Put plainly: Inhibition of GBF1 in african green monkey Vero cells assessed as colocalization with ERGIC-53 marker in ER-golgi intermediate compartment by immunofluorescence method. The experiment is classed as cell-based. Conditions: Chlorocebus sabaeus.
Experiment [30] deals with MDCK. Put plainly: Induction of betaCOP distribution from golgi membranes in MDCK cells at 10 uM after 1 hr by immunofluorescence method. The experiment is classed as functional, cell-based. Conditions: Canis lupus familiaris. In outline:
as §3

The test system of experiment [31] is Vero. Put plainly: Inhibition of GBF1 in african green monkey Vero cells assessed as rapid AP-1 dispersal from golgi membranes at 10 uM after 5 mins by immunofluorescence method. In kind it is cell-based. Conditions: Chlorocebus sabaeus.
The test system of experiment [32] is Vero. As to the kind of experiment: Induction of GBF1 in african green monkey Vero cells assessed as punctate and diffuse distribution of cis-Golgi marker GM130 from TGN at 10 uM after 1 hr by immunofluorescence method. Conditions: Chlorocebus sabaeus. The experiment is classed as cell-based.
Experiment [33] has as its system Vero. Put plainly: Effect on BIG1 distribution from golgi in african green monkey Vero cells by immunofluorescence method. The experiment is classed as functional, cell-based. Conditions: Chlorocebus sabaeus.
In experiment [34] the test system is Vero. As to the kind of experiment: Inhibition of GBF1 M832L mutant in african green monkey Vero cells assessed as effect on TGN46 localization from golgi at 100 uM by immunofluorescence method. Conditions: Chlorocebus sabaeus. In kind it is cell-based.
In experiment [35] the test system is Vero. As to the kind of experiment: Inhibition of GBF1 in african green monkey Vero cells assessed as colocalization of tsVSVG-GFP with […] at 10 uM by immunofluorescence method. The experiment is classed as cell-based. Particulars: Chlorocebus sabaeus.
For experiment [36], the system named is Vero. As to the kind of experiment: Inhibition of GBF1-M832L mutant in african green monkey Vero cells assessed as tsVSVG-GFP transport to plasma membrane at 10 uM by immunofluorescence method. Particulars: Chlorocebus sabaeus. The experiment is classed as cell-based. The gist of the method: as §4
Experiment [37] concerns Vero. As to the kind of experiment: Inhibition of GBF1 in african green monkey Vero cells assessed as inhibition of StxB-SS retrogade transport from endosomes to TGN at 10 uM by immunofluorescence method. In kind it is cell-based. Conditions: Chlorocebus sabaeus.
Experiment [38] has as its system Vero. As to the kind of experiment: Effect on disruption of microtubules in african green monkey Vero cells at 10 uM after 30 mins by immunofluorescence method. In kind it is functional, cell-based. Conditions: Chlorocebus sabaeus. In outline: as §5
The subject of experiment [39] is Vero. Put plainly: Inhibition of GBF1 in african green monkey Vero cells overexpressing BIG1 assessed as distribution of trans-Golgi marker TGN46 from TGN at 10 uM after 1 hr by immunofluorescence method. The experiment is classed as cell-based. Particulars: Chlorocebus sabaeus.
The test system of experiment [40] is Vero. As to the kind of experiment: Inhibition of GBF1 K844A mutant in african green monkey Vero cells mutant assessed as effect on change in golgi morphology at 10 uM after 1 hr by immunofluorescence method. In kind it is cell-based. Conditions: Chlorocebus sabaeus. The gist of the method:
as §1

SMILES strings stand for the structures. Calls of active or inactive are those of the source. The calls are words filed in the database; no cut-off is given here.

In the case of `C=C1[C@@H](C)[C@H]2[C@H](Cc3ccccc3)NC(=O)[C@]23OC(=O)/C=C/[C@H](O)CCC[C@@H](C)C/C=C/[C@H]3[C@@H]1O`, in [1], the outcome was Active.

With `Fc1cc(F)c2c(c1)[C@H]1C=CC[C@H]1C(c1cccnc1)N2` (stereo not given in full) [GOLGICIDE A], the inhibition entry in experiment [2], in experiment [3], in [7], in experiment [9], in [11] and in experiment [16] was “inactive” throughout. Further, the inhibition result in [17], in [19], in experiment [25], in experiment [27], in experiment [31] and in experiment [34] was “inactive” in each case. Also, the inhibition result in [36], in experiment [39] and in experiment [40] was “inactive” throughout. For the same molecule, the inhibition result in experiment [4], in experiment [6], in experiment [10], in experiment [15], in experiment [18] and in experiment [20] was “Active” throughout. Besides, the inhibition entry in experiment [22], in experiment [23], in experiment [24], in experiment [26], in experiment [29] and in experiment [35] was “Active” throughout. Also, the inhibition entry in experiment [37] was “Active”. In addition, the inhibition in [5] was 34%; in [14], 75%. Besides, the result in [8], in experiment [13], in experiment [21], in experiment [28], in experiment [30] and in experiment [33] was inactive. Moreover, the outcome in experiment [38] was inactive. Besides, half-maximal inhibition in [12] (IC50) was put at 3.3 µM. Also, the outcome in experiment [32] was Active.
